SR-BI DiI-HDL act = activators of SR-BI mediated DiI-HDL uptake, primary screen, ldlA[mSR-BI] CHO cells, DiI fluorescence | 3 h; 100 = double the neutral-control signal | activation, % at 12.5 µM | 0.096% of 320,000 active;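 active = mean replicate activation of at least 60% and every replicate at or above 60%; inconclusive = mean or all-replicate condition met, but not both; inactive = mean below 60% and not all replicates reaching 60%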
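Test system: SR-BI-overexpressing, LDLR-lacking CHO cells; Also added: labelled HDL, 10 µg/mL; Measured by: bottom-read cell fluorescence after medium removal, ex 550/em 595 nm; Timing: 3 h uptake period with compound, 37 °C; Buffer or medium: F12, 0.5% BSA, 25 mM HEPES; Doses: single compound concentration, delivered by pin transfer.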
SR-BI DiI inh = inhibitors of SR-BI mediated HDL lipid uptake, primary screen, ldlA[mSR-BI] cells, fluorescence, single point; ldlA[mSR-BI] CHO cells, DiI-HDL uptake fluorescence, 3 h; inhibition, % at 12.5 µM; 0.96% of 320,000 active; Scavenger receptor class B member 1 (Mus musculus), Q61009;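 active = mean replicate inhibition of at least 70% and a set share of replicates each scoring 70 or more; inconclusive = meets just one of the two criteria; inactive = fails both criteria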
Target sequence (Q61009 whole entry, looked up): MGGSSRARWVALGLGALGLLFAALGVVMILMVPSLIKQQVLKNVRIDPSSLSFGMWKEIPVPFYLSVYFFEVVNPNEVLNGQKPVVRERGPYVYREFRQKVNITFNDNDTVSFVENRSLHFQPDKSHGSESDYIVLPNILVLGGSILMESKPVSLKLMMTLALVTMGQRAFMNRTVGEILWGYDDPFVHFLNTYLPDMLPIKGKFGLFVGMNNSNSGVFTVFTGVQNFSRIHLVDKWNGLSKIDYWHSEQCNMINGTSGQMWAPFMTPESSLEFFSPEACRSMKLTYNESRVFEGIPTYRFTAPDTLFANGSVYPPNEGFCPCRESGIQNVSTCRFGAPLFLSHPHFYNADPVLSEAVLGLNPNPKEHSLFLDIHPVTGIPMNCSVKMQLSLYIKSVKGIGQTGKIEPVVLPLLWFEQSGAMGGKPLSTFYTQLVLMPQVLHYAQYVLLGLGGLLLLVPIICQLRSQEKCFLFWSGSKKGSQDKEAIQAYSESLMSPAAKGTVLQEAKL
Vif imaging = HIV Vif self-association inhibitors, primary screen, imaging, HEK293T, single point. 0.35% of 340,000 active. inhibition, % at 7.49 µM. HEK293T cells, Vif self-association by quenched fluorescence, 24 h; in the data active = inhibition above about 50%, passing the limit was not always enough; inconclusive = no clear call, values can overlap the other calls; inactive = below about 31%
Statin myotox sup = suppressors of statin myotoxicity in C2C12 myotubes, primary screen, cell-based, single point, plate reader. 0.78% of 330,000 active. rescue of ATP level, % at 7.49 µM. C2C12 myotubes + simvastatin, ATP luminescence, 48 h; scaled: DMSO 0, geranylgeraniol control 100. AID 602340, 2012;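 active = mean ATP rescue above about 67%, or every replicate alone reaching that limit, limit read from the data, passing the limit was not always enough; inconclusive = no clear call, values can overlap the other calls; inactive = mean under the limit and some replicate under it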;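 note: myotubes were challenged with 10 µM simvastatin during compound exposure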
Hits are given with their value; i = inactive; ? = inconclusive; nt = not tested or not shown. Shown are actives, neighbours in structure and some others; about 1.7% of the full set was active somewhere.

SMILES	SR-BI DiI-HDL act	SR-BI DiI inh	Vif imaging	Statin myotox sup
Cc1ccc(NC(=O)N2CCN(c3ccccn3)CC2)cc1	i	i	i	92.1
O=C(NCC(=O)N(Cc1cccs1)C(C(=O)NC1CCCCC1)c1cccnc1)c1ccco1 (configuration not stated)	i	i	i	133
COCCN(C(=O)CNC(=O)c1ccco1)C(C(=O)NC1CCCC1)c1cccc(OC)c1 (configuration not stated)	nt	nt	52	i
CCCCN1C(=O)/C(=C/C=C2\SCCN2C)SC1=S	i	71.1	i	nt
C[C@H]1CN([C@@H](C)CO)C(=O)c2cc(NC(=O)Cc3cn(C)c4ccccc34)ccc2O[C@@H]1CN(C)Cc1ccc(-c2ccccc2)cc1	nt	nt	nt	i
C[C@@H]1CN([C@H](C)CO)C(=O)c2cccc(NC(=O)Nc3ccccc3)c2O[C@@H]1CN(C)S(=O)(=O)c1ccc(Cl)cc1	nt	nt	nt	i
C[C@H]1CN([C@@H](C)CO)S(=O)(=O)c2ccc(C#CC3CCCC3)cc2O[C@@H]1CN(C)Cc1cccnc1	nt	nt	nt	i
Oc1c(Br)cc(Br)cc1/C=N/NC(=S)N[C@H]1CC2C=CC1C2 (some centres not stated)	i	78.2	i	nt
COc1ccc(-c2cnc3c(c2)C(=O)N([C@@H](C)CO)C[C@@H](C)[C@@H](CN(C)C(=O)C2CCCCC2)O3)cc1	nt	nt	nt	i
Cc1ccc2c(c1)c1c3n2CCN(C(=O)C2CC2)C3CCC1 (configuration not stated)	i	i	nt	i
COCCCn1cnc2c(c1=O)c1nc3ccccc3nc1n2-c1ccccc1	i	i	i	127
Cc1ccccc1NC(=O)c1ccc(C)c(S(=O)(=O)Nc2ccccn2)c1	i	i	i	96.7
C[C@@H]1CN([C@H](C)CO)C(=O)c2cc(NC(=O)Cn3cnnn3)ccc2O[C@@H]1CN(C)C(=O)Nc1ccc(C(F)(F)F)cc1	nt	nt	nt	i
CCCC(=O)Nc1ccc2c(c1)C(=O)N(C)[C@@H]1CC[C@H](CC(=O)NCc3ccccc3Cl)O[C@H]1CO2	nt	nt	nt	i
CO[C@H]1CN(C)C(=O)c2ccc(NC(=O)c3ccc(F)cc3)cc2OC[C@@H](C)N(C(C)=O)C[C@@H]1C	nt	nt	nt	i
CCCCOC(=O)c1ccc(Nc2ncnc3nc[nH]c23)cc1	i	i	i	i
CSc1nc2nc3c(c(=O)n2[nH]1)CCCC3	i	i	i	119
CC(=O)Nc1cccc(/C(C)=N/NC(N)=S)c1	i	81.5	i	i
CNC[C@@H]1Oc2c(N)cccc2C(=O)N([C@H](C)CO)C[C@@H]1C	nt	nt	nt	i
C#Cc1ccc(CN2CCCC(C(=O)Nc3ccccc3Oc3cccnc3)C2)cc1 (configuration not stated)	i	i	i	91.4
CC=Cc1ccc2n(c1=O)C[C@@H]1[C@@H](CO)[C@H](C(=O)NCc3ccccc3F)N(S(C)(=O)=O)[C@H]21 (mixture of isomers)	nt	nt	nt	i
CC1N(C)c2cc(NC(=O)c3ccco3)ccc2C1(C)C (configuration not stated)	139	i	i	nt
CC(C)N1C(=O)CCC1C(=O)N1CCC(Cc2ccccc2)CC1 (configuration not stated)	i	i	i	132
O=C([C@@H]1[C@@H](CO)[C@@H]2Cn3c(cccc3=O)[C@@H]2N1CC1CCCC1)N1CCOCC1	nt	nt	nt	i
Cc1ccc(S(=O)(=O)N2CCOCC2)cc1C(=O)NC1CCCCC1	i	i	i	70.9
SMILES	SR-BI DiI-HDL act	SR-BI DiI inh	Vif imaging	Statin myotox sup
CO[C@@H]1CN(C)C(=O)c2cc(NC(=O)C3CCCC3)ccc2OC[C@H](C)N(C)C[C@H]1C	nt	nt	nt	i
COc1ccc(OC)c(NC(=O)c2cccc(C)c2[N+](=O)[O-])c1	i	72.5	i	nt
CC(=O)Nc1ccc(/C=C/C(=O)c2ccc3c(c2)OCCO3)cc1	nt	nt	56	i
CCOc1ccc(OCc2cccc(C(=O)N3CCCC3)c2)cc1	i	i	52.7	i
C[C@H]1CN([C@@H](C)CO)C(=O)c2cc(NC(=O)Cc3cn(C)c4ccccc34)ccc2O[C@@H]1CN(C)Cc1ccc(C(F)(F)F)cc1	nt	nt	nt	83.0
CC=Cc1ccc2n(c1=O)C[C@H]1[C@H](CO)[C@@H](C(=O)Nc3ccc(-c4ccccc4)cc3)N(C(=O)CC)[C@@H]21 (mixture of isomers)	nt	nt	nt	i
CCOc1ccc(-n2cc(C(=O)N3CCCCCC3)c3cc(OC)c(OC)cc3c2=O)cc1	i	74.6	i	i
CCOc1ccccc1C=NNC(=O)C(=O)NN=Cc1ccccc1OCC	i	i	i	i
COc1ccc(S(=O)(=O)NCCC(=O)NCc2ccccc2)cc1	i	i	i	126
CCOC(=O)C(C)C1(O)c2ccccc2-c2ncccc21 (configuration not stated)	i	i	i	106
O=C(C[C@H]1CC[C@H]2[C@@H](COC[C@H](O)CN2Cc2nccs2)O1)NCc1ccccc1F	nt	nt	nt	i
COc1ccc(OC)c(COC(=O)c2cc([N+](=O)[O-])ccc2N2CCOCC2)c1	i	i	i	i
Cc1nc(NCCc2ccccc2F)c(C#N)c(C)c1[N+](=O)[O-]	i	74.4	i	i
O=C([C@H]1[C@H](CO)[C@H]2Cn3c(ccc(/C=C/c4ccccc4)c3=O)[C@@H]1N2)N1CCCCC1	nt	nt	nt	i
O=C(C[C@H]1C=C[C@H](NC(=O)c2ccccc2)[C@@H](CO)O1)NCc1ccncn1	nt	nt	nt	i
CCCNC(=O)N(C)C[C@H]1Oc2cc(-c3cncnc3)ccc2S(=O)(=O)N([C@H](C)CO)C[C@H]1C	nt	nt	nt	i
CO[C@@H](CN(C)Cc1nccs1)[C@H](C)CN([C@H](C)CO)S(=O)(=O)c1ccc(C)cc1	nt	nt	nt	i
COc1ccc(Br)cc1/C=C/c1ccc2cccc(O)c2n1	i	?	i	68
NS(=O)(=O)c1ccc(CCNC(=O)c2cc(-c3ccccc3)nc3ccccc23)cc1	i	79.5	i	i
CCOc1ccc(NC(=O)Nc2cc(OCC(F)(F)F)cc(OCC(F)(F)F)c2)cc1	i	75	i	nt
COc1ccc(S(=O)(=O)N(C)C[C@H]2Oc3ccc(NS(=O)(=O)c4cn(C)cn4)cc3CC(=O)N([C@@H](C)CO)C[C@@H]2C)cc1	nt	nt	nt	i
Cc1nnc(N2CCC(C(=O)NC3CCC(C)CC3)CC2)c2nn(-c3ccc(Cl)cc3)c(C)c12 (configuration not stated)	i	88	i	i
O=C1NC2(CCCCCC2)Cc2ccccc21	i	i	i	i
COc1ccc(-c2nc3n(c(=O)c2C#N)CCS3)cc1	i	i	i	nt
CCN1[C@@H]2Cn3c(ccc(-c4cccc(F)c4)c3=O)[C@H]1[C@@H](C(=O)N(C)C)[C@@H]2CO	nt	nt	nt	i

Screens (PubChem)
